Experiments:
Settings in all cases: in vivo
Rattus norvegicus [1] = species: Rattus norvegicus; assay: Biodistribution of Gd-LDTA (conjugated with mannose BSA) protein using [111In]- in mature female Sprague-Dawley rat colon after injecting for 24 hour.; format: ADME, organism-based
Outline: (§1)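 Conjugate of SCN-LDTPA with BSA, mannosylated BSA or galactosylated BSA (10 equiv chelate, pH 9 bicine, RT 24 h; FPLC-purified) was labelled with 340 μCi 111In acetate at pH 5.5 for 45 min. It was then gel-filtered (Biospin-6) and checked for purity by FPLC. Mature female Sprague-Dawley rats received 19 μg of conjugate. Four rats per time point (1, 4, 24, 48 h) were killed; blood, liver, bone, kidney and colon were taken and %ID/organ was calculated.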

Rattus norvegicus [2] = species: Rattus norvegicus; assay: Biodistribution of Gd-LDTA (conjugated with mannose BSA) protein using [111In]- in mature female Sprague-Dawley rat bone after injecting for 48 hour.; format: ADME, organism-based, Bone element; outline: as §1
Rattus norvegicus [3] = species: Rattus norvegicus; assay: Biodistribution of In-LDTA (conjugated with BSA) protein using [111In]- in mature female Sprague-Dawley rat colon after injecting for 1 hour.; format: ADME, organism-based
Outline: (§2)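 SCN-LDTPA was coupled (pH 9 bicine, 24 h, RT) to BSA, mannosylated BSA or galactosylated BSA and FPLC-purified. The conjugate (400 μg) was labeled with 340 μCi 111In acetate at pH 5.5 for 45 min and gel-filtered. Mature female Sprague-Dawley rats received 19 μg of conjugate; four rats per time point. Blood, liver, bone, kidney and colon were taken and reported as %ID/organ.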

Rattus norvegicus [4] = species: Rattus norvegicus; assay: Biodistribution of Gd-LDTA (conjugated with mannose BSA) protein using [111In]- in mature female Sprague-Dawley rat kidney after injecting for 96 hour.; format: ADME, organism-based
Rattus norvegicus [5] = species: Rattus norvegicus; assay: Biodistribution of Gd-LDTA (conjugated with galactose BSA) protein using [111In]- in mature female Sprague-Dawley rat colon after injecting for 4 hour.; format: ADME, organism-based; outline: as §1
Rattus norvegicus [6] = species: Rattus norvegicus; assay: Biodistribution of Gd-LDTA (conjugated with galactose BSA) protein using [111In]- in mature female Sprague-Dawley rat colon after injecting for 24 hour.; format: ADME, organism-based; outline: as §1
Rattus norvegicus [7] = species: Rattus norvegicus; assay: Biodistribution of Gd-LDTA (conjugated with mannose BSA) protein using [111In]- in mature female Sprague-Dawley rat blood after injecting for 48 hour.; format: ADME, organism-based; outline: as §1
Rattus norvegicus [8] = species: Rattus norvegicus; assay: Biodistribution of In-LDTA (conjugated with mannoseBSA)protein using [111In]- in mature female Sprague-Dawley rat blood after injecting for 1 hour.; format: ADME, organism-based; outline: as §2
Rattus norvegicus [9] = species: Rattus norvegicus; assay: Biodistribution of In-LDTA (conjugated with BSA) protein using [111In]- in mature female Sprague-Dawley rat blood after injecting for 24 hour.; format: ADME, organism-based; outline: as §2
Rattus norvegicus [10] = species: Rattus norvegicus; assay: Biodistribution of In-LDTA (conjugated with mannoseBSA) protein using [111In]- in mature female Sprague-Dawley rat bone after injecting for 4 hour.; format: ADME, organism-based, Bone element; outline: as §2
Rattus norvegicus [11] = species: Rattus norvegicus; assay: Biodistribution of In-LDTA (conjugated with BSA) protein using [111In]- in mature female Sprague-Dawley rat blood after injecting for 4 hour.; format: ADME, organism-based; outline: as §2
Rattus norvegicus [12] = species: Rattus norvegicus; assay: Biodistribution of Gd-DTA (conjugated with BSA)protein using [111In]- in mature female Sprague-Dawley rat bone after injecting for 4 hour.; format: ADME, organism-based, Bone element; outline: as §1
Rattus norvegicus [13] = species: Rattus norvegicus; assay: Biodistribution of Gd-DTA (conjugated with BSA)protein using [153Gd]- in mature female Sprague-Dawley rat bone marrow after injecting for 24 hour.
Rattus norvegicus [14] = species: Rattus norvegicus; assay: Biodistribution of Gd-LDTA (conjugated with mannose BSA) protein using [111In]- in mature female Sprague-Dawley rat bone marrow after injecting for 1 hour.; format: ADME, organism-based
Rattus norvegicus [15] = species: Rattus norvegicus; assay: Biodistribution of In-LDTA (conjugated with galactose BSA)protein using [111In]- in mature female Sprague-Dawley rat bone after injecting for 4 hour.; format: ADME, organism-based, Bone element; outline: as §2
Rattus norvegicus [16] = species: Rattus norvegicus; assay: Biodistribution of In-LDTA (conjugated with galactose BSA)protein using [111In]- in mature female Sprague-Dawley rat blood after injecting for 4 hour.; format: ADME, organism-based; outline: as §2
Rattus norvegicus [17] = species: Rattus norvegicus; assay: Biodistribution of Gd-LDTA (conjugated with mannose BSA) protein using [111In]- in mature female Sprague-Dawley rat bone marrow after injecting for 24 hour.; format: ADME, organism-based
Rattus norvegicus [18] = species: Rattus norvegicus; assay: Biodistribution of In-LDTA (conjugated with galactose BSA)protein using [111In]- in mature female Sprague-Dawley rat kidney after injecting for 4 hour.; format: ADME, organism-based; outline: as §2
Rattus norvegicus [19] = species: Rattus norvegicus; assay: Biodistribution of In-LDTA (conjugated with mannoseBSA)protein using [111In]- in mature female Sprague-Dawley rat blood after injecting for 4 hour.; format: ADME, organism-based; outline: as §2
Rattus norvegicus [20] = species: Rattus norvegicus; assay: Biodistribution of In-LDTA (conjugated with BSA) protein using [111In]- in mature female Sprague-Dawley rat liver after injecting for 4 hour.; format: ADME, organism-based; outline: as §2
Rattus norvegicus [21] = species: Rattus norvegicus; assay: Biodistribution of Gd-LDTA (conjugated with galactose BSA) protein using [111In]- in mature female Sprague-Dawley rat blood after injecting for 4 hour.; format: ADME, organism-based; outline: as §1
Rattus norvegicus [22] = species: Rattus norvegicus; assay: Biodistribution of In-LDTA (conjugated with mannoseBSA)protein using [111In]- in mature female Sprague-Dawley rat blood after injecting for 24 hour.; format: ADME, organism-based; outline: as §2
Rattus norvegicus [23] = species: Rattus norvegicus; assay: Biodistribution of In-LDTA (conjugated with mannoseBSA) protein using [111In]- in mature female Sprague-Dawley rat bone after injecting for 48 hour.; format: ADME, organism-based, Bone element; outline: as §2
Rattus norvegicus [24] = species: Rattus norvegicus; assay: Biodistribution of Gd-DTA (conjugated with BSA)protein using [111In]- in mature female Sprague-Dawley rat bone marrow after injecting for 1 hour.; format: ADME, organism-based
Rattus norvegicus [25] = species: Rattus norvegicus; assay: Biodistribution of Gd-DTA (conjugated with BSA)protein using [111In]- in mature female Sprague-Dawley rat colon after injecting for 1 hour.; format: ADME, organism-based; outline: as §1
Rattus norvegicus [26] = species: Rattus norvegicus; assay: Biodistribution of In-LDTA (conjugated with galactose BSA)protein using [111In]- in mature female Sprague-Dawley rat kidney after injecting for 24 hour.; format: ADME, organism-based; outline: as §2
Rattus norvegicus [27] = species: Rattus norvegicus; assay: Biodistribution of Gd-LDTA (conjugated with mannose BSA) protein using [111In]- in mature female Sprague-Dawley rat bone after injecting for 4 hour.; format: ADME, organism-based, Bone element; outline: as §1
Rattus norvegicus [28] = species: Rattus norvegicus; assay: Biodistribution of Gd-DTA (conjugated with BSA)protein using [111In]- in mature female Sprague-Dawley rat liver after injecting for 24 hour.; format: ADME, organism-based; outline: as §1
Rattus norvegicus [29] = species: Rattus norvegicus; assay: Biodistribution of Gd-LDTA (conjugated with galactose BSA) protein using [111In]- in mature female Sprague-Dawley rat liver after injecting for 1 hour.; format: ADME, organism-based; outline: as §1
Rattus norvegicus [30] = species: Rattus norvegicus; assay: Biodistribution of Gd-DTA (conjugated with BSA)protein using [153Gd]- in mature female Sprague-Dawley rat bone after injecting for 96 hour.
Rattus norvegicus [31] = species: Rattus norvegicus; assay: Biodistribution of In-LDTA (conjugated with BSA) protein using [111In]- in mature female Sprague-Dawley rat bone after injecting for 48 hour.; format: ADME, organism-based, Bone element; outline: as §2

- ID/organ (Rattus norvegicus [1]): 0.403%
- ID/organ (Rattus norvegicus [2]): 20.4%
- ID/organ (Rattus norvegicus [3]): 0.86%
- ID/organ (Rattus norvegicus [4]): 0.405%
- ID/organ (Rattus norvegicus [5]): 4.09%
- ID/organ (Rattus norvegicus [6]): 6.07%
- ID/organ (Rattus norvegicus [7]): 0.04%
- ID/organ (Rattus norvegicus [8]): 0.255%
- ID/organ (Rattus norvegicus [9]): 10.8%
- ID/organ (Rattus norvegicus [10]): 10.1%
- ID/organ (Rattus norvegicus [11]): 53.8%
- ID/organ (Rattus norvegicus [12]): 22.3%
- ID/organ (Rattus norvegicus [13]): 3.07%
- ID/organ (Rattus norvegicus [14]): 2.61%
- ID/organ (Rattus norvegicus [15]): 0.329%
- ID/organ (Rattus norvegicus [16]): 0.0462%
- ID/organ (Rattus norvegicus [17]): 2.13%
- ID/organ (Rattus norvegicus [18]): 0.0688%
- ID/organ (Rattus norvegicus [19]): 0.149%
- ID/organ (Rattus norvegicus [20]): 17%
- ID/organ (Rattus norvegicus [21]): 0.045%
- ID/organ (Rattus norvegicus [22]): 0.129%
- ID/organ (Rattus norvegicus [23]): 9.84%
- ID/organ (Rattus norvegicus [24]): 1.19%
- ID/organ (Rattus norvegicus [25]): 0.952%
- ID/organ (Rattus norvegicus [26]): 0.112%
- ID/organ (Rattus norvegicus [27]): 16.4%
- ID/organ (Rattus norvegicus [28]): 20%
- ID/organ (Rattus norvegicus [29]): 91.3%
- ID/organ (Rattus norvegicus [30]): 44.6%
- ID/organ (Rattus norvegicus [31]): 25.9%
Compound: Nc1ccc(CC(C(=O)O)N(CCN(CC(=O)O)CC(=O)O)CCN(CC(=O)O)CC(=O)O)cc1 (stereo unspecified)

Reference: ChEMBL document CHEMBL1129260, “Evaluation of the stability and animal biodistribution of gadolinium (III) benzylamine-derivatized diethylenetriaminepentaacetic acid” (J Med Chem, 1996)
